The text below walks through data of ChEMBL document CHEMBL1687722, “Mode of action of Ranbezolid against staphylococci and structural modeling studies of its interaction with ribosomes” (Antimicrob Agents Chemother, 2009).

For orientation: IC50 means the concentration needed to halve the response being measured. Read a high IC50 as weaker potency. In general, MIC refers to the least concentration at which growth counts as inhibited.

Assay [1] concerns Staphylococcus epidermidis. Kind of assay: Induction of bacterial membrane damage in Staphylococcus epidermidis ATCC 23760 at 15 uM by BacLight assay. The assay is classed as functional. Summed up: (§1)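 Mid-log cells (overnight MHB culture at 37°C, diluted 1:100, grown to OD600 0.5–0.6) washed in water, diluted 1:20 into water containing compound, shaken 15–30 min at room temperature (25°C). Washed, adjusted to OD670 0.325, stained with BacLight reagent (3 µl/ml) for 15 min in the dark. Syto 9 (480/500 nm)/propidium iodide (490/635 nm) fluorescence ratio expressed versus control; <40% of control indicates membrane damage.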

Assay [2] concerns Staphylococcus aureus. Kind of assay: Induction of bacterial membrane damage in Staphylococcus aureus ATCC 25923 at 15 uM by BacLight assay. The assay is classed as functional. In a few lines: as §1
Assay [3] relates to Staphylococcus aureus. Kind of assay: Inhibition of DNA synthesis in Staphylococcus aureus ATCC 25923 assessed as incorporation of [3H]thymidine at 2 ug/ml by liquid scintillation counter. It is filed as functional, organism-based. Summed up:
(§2)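 Whole-cell macromolecular synthesis. Cells grown in MHB to early log phase (OD600 0.3) were given a labelled precursor: [3H]thymidine, [3H]uridine or [3H]N-acetylglucosamine at 1 µCi/ml, or [14C]isoleucine or [14C]acetate at 0.1 µCi/ml. Drug was added 5 min later. Macromolecules were precipitated with ice-cold TCA (5% final), filtered, dried overnight at 37°C and counted by scintillation. A pathway-specific antibiotic was run as positive control.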

Assay [4] has as its system Staphylococcus epidermidis. Put plainly: Inhibition of DNA synthesis in Staphylococcus epidermidis ATCC 23760 assessed as incorporation of [3H]thymidine at 2 ug/ml by liquid scintillation counter. The assay is classed as functional, organism-based. In a few lines: as §2
Assay [5] can be described thus: Inhibition of ribosomal activity in Escherichia coli S30 by coupled transcription/translation assay. The assay is classed as subcellular, Ribosome. Summed up: (§3)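 Cell-free coupled transcription/translation of a luciferase gene, using E. coli S30 extract (bacterial) or a TNT kit (mammalian ribosomes). Percent inhibition of luciferase activity across a range of drug concentrations was calculated relative to the no-drug control.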

For assay [6], the system named is Staphylococcus epidermidis. Kind of assay: Inhibition of protein synthesis in Staphylococcus epidermidis ATCC 23760 assessed as incorporation of [14C]isoleucine at 2 ug/ml by liquid scintillation counter. It is filed as functional, organism-based. Summed up: as §2
Assay [7] concerns Staphylococcus epidermidis. Put plainly: Bacteriostatic activity against Staphylococcus epidermidis ATCC 23760 at 4 X MIC after 24 hrs by time-kill analysis. The assay is classed as functional, organism-based.
Assay [8] concerns Staphylococcus epidermidis. Kind of assay: Induction of bacterial membrane damage in Staphylococcus epidermidis ATCC 23760 at 4 ug/mL by BacLight assay. It is filed as functional, organism-based. Summed up:
(§4)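 BacLight membrane integrity. Mid-log MHB cultures (OD600 0.5–0.6) were washed and resuspended in water, then exposed to drug at 1–8 µg/ml for 15–30 min at room temperature (25°C) with shaking. Cells were washed, set to OD670 0.325 and stained with Syto 9/propidium iodide for 15 min in the dark. The Syto 9 (480/500 nm) to PI (490/635 nm) fluorescence ratio was compared with untreated controls. Valinomycin and CCCP served as positive controls.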

Another assay has as its system Ribosome. Put plainly: Inhibition of mammalian ribosomal activity by coupled transcription/translation assay. It is filed as subcellular. Summed up: as §3
In assay [9] the test system is Staphylococcus aureus. Kind of assay: Bacteriostatic activity against Staphylococcus aureus ATCC 25923 at 8 times MIC after 30 hrs by time-kill analysis. It is filed as functional, organism-based.
Assay [10] has as its system Staphylococcus aureus. Kind of assay: Inhibition of protein synthesis in Staphylococcus aureus ATCC 25923 assessed as incorporation of [14C]isoleucine at 2 ug/ml by liquid scintillation counter. It is filed as functional, organism-based. In a few lines:
as §2

Assay [11] has as its system Staphylococcus aureus. Put plainly: Inhibition of RNA synthesis in Staphylococcus aureus ATCC 25923 assessed as incorporation of [3H]uridine at 2 ug/ml by liquid scintillation counter. It is filed as functional, organism-based. Summed up:
as §2

Assay [12] relates to Staphylococcus epidermidis. Put plainly: Inhibition of lipid synthesis in Staphylococcus epidermidis ATCC 23760 assessed as incorporation of [14C]acetate at 2 ug/ml after 60 mins by liquid scintillation counter. The assay is classed as functional, organism-based. In a few lines: as §2
For assay [13], the system named is Staphylococcus epidermidis. Kind of assay: Antimicrobial activity against Staphylococcus epidermidis ATCC 23760 by microdilution method. The assay is classed as functional. In a few lines:
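MIC determined by broth microdilution in the course of the macromolecular synthesis work; cultures grown in Mueller-Hinton broth.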
(In general: Broth dilution looks for growth in wells or tubes with falling amounts of substance.)

Assay [14] concerns Staphylococcus epidermidis. Kind of assay: Inhibition of cell wall synthesis in Staphylococcus epidermidis ATCC 23760 assessed as incorporation of [3H]N-acetylglucosamine at 2 ug/ml after 60 mins by liquid scintillation counter. It is filed as functional, organism-based. Summed up:
as §2

Assay [15] deals with Staphylococcus aureus. Put plainly: Induction of bacterial membrane damage in Staphylococcus aureus ATCC 25923 at 4 ug/mL by BacLight assay. It is filed as functional, organism-based. In a few lines:
as §4

Assay [16] concerns Staphylococcus epidermidis. Put plainly: Inhibition of RNA synthesis in Staphylococcus epidermidis ATCC 23760 assessed as incorporation of [3H]uridine at 2 ug/ml by liquid scintillation counter. It is filed as functional, organism-based. Summed up:
as §2

For assay [17], the system named is Staphylococcus epidermidis. Kind of assay: Induction of bacterial membrane damage in Staphylococcus epidermidis ATCC 23760 at 2 ug/mL by BacLight assay relative to untreated control. It is filed as functional. Summed up: as §4
The test system of assay [18] is Staphylococcus epidermidis. Put plainly: Inhibition of DNA synthesis in Staphylococcus epidermidis ATCC 23760 assessed as incorporation of [3H]thymidine at 1 ug/ml by liquid scintillation counter. It is filed as functional, organism-based. Summed up: as §2
Assay [19] deals with Staphylococcus aureus. Kind of assay: Antimicrobial activity against Staphylococcus aureus ATCC 25923 by microdilution method. It is filed as functional.
The test system of assay [20] is Staphylococcus epidermidis. Kind of assay: Inhibition of cell wall synthesis in Staphylococcus epidermidis ATCC 23760 assessed as incorporation of [3H]N-acetylglucosamine at 1 ug/ml after 60 mins by liquid scintillation counter. The assay is classed as functional, organism-based. Summed up: as §2
The nature of assay [21]: Ratio of IC50 for mammalian ribosomal activity to ribosomal activity in Escherichia coli S30 by coupled transcription/translation assay. It is filed as subcellular. Particulars: Ribosome.
In assay [22] the test system is Staphylococcus epidermidis. Put plainly: Bactericidal activity against Staphylococcus epidermidis ATCC 23760 by time-kill analysis. The assay is classed as functional.
Assay [23] deals with Staphylococcus aureus. Kind of assay: Inhibition of RNA synthesis in Staphylococcus aureus ATCC 25923 assessed as incorporation of [3H]uridine at 1 ug/ml by liquid scintillation counter. It is filed as functional, organism-based. Summed up: as §2
For assay [24], the system named is Staphylococcus epidermidis. Put plainly: Induction of bacterial membrane damage in Staphylococcus epidermidis ATCC 23760 at 2 to 8 ug/mL by BacLight assay. It is filed as functional, organism-based. Summed up:
as §4

In assay [25] the test system is Staphylococcus epidermidis. Put plainly: Induction of bacterial membrane damage in Staphylococcus epidermidis ATCC 23760 at 1 ug/mL by BacLight assay relative to untreated control. It is filed as functional, organism-based. In a few lines: as §4
Assay [26] relates to Staphylococcus aureus. Put plainly: Inhibition of DNA synthesis in Staphylococcus aureus ATCC 25923 assessed as incorporation of [3H]thymidine at 1 ug/ml by liquid scintillation counter. The assay is classed as functional, organism-based. In a few lines: as §2
Assay [27] relates to Staphylococcus aureus. Put plainly: Inhibition of protein synthesis in Staphylococcus aureus ATCC 25923 assessed as incorporation of [14C]isoleucine at 1 ug/ml by liquid scintillation counter. The assay is classed as functional, organism-based. In a few lines: as §2
The test system of assay [28] is Staphylococcus epidermidis. Put plainly: Inhibition of lipid synthesis in Staphylococcus epidermidis ATCC 23760 assessed as incorporation of [14C]acetate at 1 ug/ml after 60 mins by liquid scintillation counter. It is filed as functional, organism-based. Summed up:
as §2

In assay [29] the test system is Staphylococcus epidermidis. Kind of assay: Bactericidal activity against Staphylococcus epidermidis ATCC 23760 at 4 ug/ml after 6 hrs by time-kill analysis. It is filed as functional, organism-based.
Assay [30] has as its system Staphylococcus aureus. Kind of assay: Bactericidal activity against Staphylococcus aureus ATCC 25923 at 16 ug/ml by time-kill analysis. It is filed as functional, organism-based.
Assay [31] relates to Staphylococcus epidermidis. Kind of assay: Inhibition of protein synthesis in Staphylococcus epidermidis ATCC 23760 assessed as incorporation of [14C]isoleucine at 1 ug/ml by liquid scintillation counter. The assay is classed as functional, organism-based. In a few lines:
as §2

Assay [32] deals with Staphylococcus epidermidis. Put plainly: Bactericidal activity against Staphylococcus epidermidis ATCC 23760 at 8 ug/ml after 4 hrs by time-kill analysis. It is filed as functional, organism-based.
The subject of assay [33] is Staphylococcus epidermidis. Kind of assay: Inhibition of RNA synthesis in Staphylococcus epidermidis ATCC 23760 assessed as incorporation of [3H]uridine at 1 ug/ml by liquid scintillation counter. It is filed as functional, organism-based. In a few lines:
as §2

Assay [34] has as its system Staphylococcus aureus. Kind of assay: Induction of bacterial membrane damage in Staphylococcus aureus ATCC 25923 at 100 uM by BacLight assay. The assay is classed as functional. Summed up: as §1
For assay [35], the system named is Staphylococcus epidermidis. Put plainly: Induction of bacterial membrane damage in Staphylococcus epidermidis ATCC 23760 at 100 uM by BacLight assay. The assay is classed as functional. Summed up:
as §1

Structures are written as SMILES. Values after ≈ are worked out from the molar mass of the structure shown. Active and inactive are the calls of the source. No cut-off for these calls is given here. Bounds are passed on as bounds.

In the case of `N#CC(C#N)=NNc1cccc(Cl)c1` [CARBONYL CYANIDE M-CHLOROPHENYLHYDRAZONE], the Activity (in assay [1]; with Staphylococcus aureus [2]) was <40% in each case.

Turning to `CC(=O)NC[C@H]1CN(c2ccc(N3CCOCC3)c(F)c2)C(=O)O1` [LINEZOLID], the inhibition entry (in the assay on Staphylococcus aureus [3]; in [4]; with Staphylococcus aureus [11]; in assay [16]) was “inactive” throughout. In addition, the figures for the half-inhibitory concentration (IC50) (in assay [5]; in the assay with Ribosome) were 0.1 mM and 11.9 mM, respectively. In addition, the inhibition result (in [6]; in the assay on Staphylococcus aureus [10]; in assay [12]; in [14]) was “Active” each time. Further, the outcome (in [7]; with Staphylococcus aureus [9]) was Active. Moreover, the result (in [8]; in the assay with Staphylococcus aureus [15]) was inactive. Besides, in assay [13], inhibition of growth (MIC) required 2 µg/mL (≈ 5.93 µM).

As to `CC(=O)NC[C@H]1CN(c2ccc(N3CCN(Cc4ccc([N+](=O)[O-])o4)CC3)c(F)c2)C(=O)O1` [RANBEZOLID], the Activity in assay [17] worked out at 50%; in assay [22], 99.9%. Moreover, the inhibition entry (in assay [18]; with Staphylococcus aureus [23]; in the assay on Staphylococcus aureus [26]; in [33]) was “inactive” throughout. Besides, the IC50 in assay [5] came to 0.017 mM; with Ribosome, 14.7 mM. In addition, the minimal inhibitory concentration (MIC) (against Staphylococcus aureus [19]; in [13]) was 1 µg/mL (≈ 2.17 µM) in each case. Also, the inhibition entry (in assay [20]; in the assay with Staphylococcus aureus [27]; in [28]; in [31]) was “Active” throughout. Further, in assay [21], the Ratio came out at 865. Further, the outcome (in assay [8]; in assay [24]; in the assay with Staphylococcus aureus [9]; in assay [29]; in the assay on Staphylococcus aureus [30]; in [32]) was Active. Also, the result (in [25]; with Staphylococcus aureus [15]) was inactive.

`CC(C)[C@@H]1NC(=O)[C@H](C)OC(=O)[C@@H](C(C)C)NC(=O)[C@@H](C(C)C)OC(=O)[C@H](C(C)C)NC(=O)[C@H](C)OC(=O)[C@@H](C(C)C)NC(=O)[C@@H](C(C)C)OC(=O)[C@H](C(C)C)NC(=O)[C@H](C)OC(=O)[C@@H](C(C)C)NC(=O)[C@@H](C(C)C)OC1=O` [VALINOMYCIN]: the Activity (in the assay with Staphylococcus aureus [34]; in [35]) was <40% in each case.
